DYRK1A inh – Dyrk1A (rat) kinase inhibition. Q63470. ADP-Glo luminescence, NFATc1 peptide. inhibition, % at 12.5 µM. 310,000 compounds, 0.43% hits; in the data active means inhibition above about 50%;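 further: plate controls were vehicle with enzyme for no effect and no enzyme for full effect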
CAL PDZ FP-1 – CAL PDZ (human) peptide binding inhibition. Q9HD26. purified CAL PDZ, TMR-peptide fluorescence polarization, 1 h. inhibition, % at 24.9 µM. 300,000 compounds, 0.92% hits. AID 602252;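 active means mean inhibition of at least 30% with at least half of replicates also reaching 30%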;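 further: 0% = DMSO neutral control and 100% = excess unlabeled competitor peptide PRC23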
CAL PDZ FP-2 – inhibitors of human CAL PDZ peptide binding; Q9HD26; purified CAL PDZ, TMR-peptide fluorescence polarization, 1 h; inhibition, % at 20 µM; 330,000 compounds, 0.02% hits;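 active means highest replicate inhibition of at least 40%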;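 further: plate controls were DMSO neutral control wells for no effect and unlabeled competitor peptide control wells for full effect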
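Read-out basis: mP drop reported as inhibition | Assay system: Tagged CAL PDZ protein CerCALP, purified | Benchmarks: Unlabelled peptide for full inhibition, DMSO wells as neutral | Schedule: 1 h incubation at room temperature before polarization reading | Buffer or medium: Sodium phosphate/NaCl buffer pH 7.4 with TCEP, IgG, Thesit | Doses: Single point, 20 µM | Measured by: Fluorescence polarization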
ARNT-TACC3 inh – disruptors of human ARNT/TACC3 interaction; 390,000 compounds, 0.66% hits; AID 623870; inhibition, % at 9.99 µM; AlphaScreen His-ARNT PAS-B/GST-TACC3 binding, luminescence; TACC3 fragment carries E629A point mutation;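 active means mean inhibition of replicates at least 50% and at least half of replicates each reaching 50%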;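 further: 0% = complete ARNT plus TACC3 wells and 100% = ARNT alone without TACC3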
ADP-Glo artifact – counter-screen for Dyrk1A inhibitors: ADP-Glo luciferase artifacts. shares compounds with DYRK1A inh. ADP-Glo luciferase artifact assay, no Dyrk1A, luminescence. AC50, µM (titrated, usually from 12 µM), for the others: at the highest dose activity change, negative = inhibition. 1,300 tested, under 10 active. AID 588348;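 active means fitted half-maximal dose AC50 no more than ten times the top valid tested dose, with luminescence dropping as dose rises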
AlphaScreen ctr – counter-screen for ARNT/TACC3 inhibitors: AlphaScreen artifacts | shares compounds with ARNT-TACC3 inh | His-ARNT PASB-GST AlphaScreen artifact counter-screen, luminescence | AC50, µM (titrated, usually from 68 µM), for inactives: at the top dose activity change, negative = signal decrease | 1,200 compounds, 50% hits | AID 651705;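 active means every separate test run was called active for a drop in luminescence, with AC50 within twice the top valid dose, actives reach about 71 µM in these data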
The depositor's hits bear a star; . = no result given. The list is not random: actives were taken first. Their share in the collection is about 1.4%.

SMILES	DYRK1A inh	CAL PDZ FP-1	CAL PDZ FP-2	ARNT-TACC3 inh	ADP-Glo artifact	others
Cc1ccccc1-n1c(O)c(/C=C2/C(c3ccccc3)=Nc3ccccc32)c(=O)[nH]c1=O	1.8	-3.6	-0.7	-9.7	.
OC[C@H]1O[C@@H](n2cnc3cc(Cl)c(Cl)cc32)[C@H](O)[C@@H]1O	74.0*	1.3	-0.7	-0.2	12.1%
CCOC(=O)c1cc2c(cn1)[C@H](CCO)NC2	.	-3.5	0.0	58.6*	.	AlphaScreen ctr=-15.4%
Clc1ccc2c(c1)C(c1ccccc1Cl)=NCc1nnc(N3CCN(CCSc4ccccc4)CC3)n1-2	58.4*	-2.4	0.4	9.6	8.3%
Cc1c2ccncc2c(C)c2c1[nH]c1ccccc12	86.8*	0.2	2.8	-3.9	6.9%
CCOC(=O)c1cnc(N2CC2)nc1N	9.7	-0.3	-0.3	5.7	.
Cc1nccc2c1[nH]c1ccccc12	76.5*	-6.8	-0.7	-7.0	8.2%
COC(=O)C1=C(c2ccc(F)cc2OCc2ccccc2)C[C@@H]2CC[C@H]1N2C(=O)NCc1ccccc1	51.7*	1.8	-1.3	0.3	6.2%
Cc1[nH]c2ccccc2c1/C=N/O	34.4	-3.5	0.6	-3.9	.
Clc1ccc2c(c1)C(c1ccccc1Cl)=NCc1nnc(N3CCN(CCOc4ccccc4)CC3)n1-2	-0.5	.	-1.6	0.2	.
O=C(Cc1ccccc1)N1CCCCN2[C@@H](CO)[C@@H](c3ccc(C#Cc4ccccc4)cc3)[C@@H]2C1	.	.	.	-19.4	.
CN(C)[C@@H]1C(=O)C(C(N)=O)=C(O)[C@@]2(O)C(=O)C3=C(O)c4c(O)cccc4[C@@](C)(O)C3[C@H](O)C12 (stereo partly specified)	4.2	-5.4	1.1	44.6*	.	AlphaScreen ctr=-1.2%
CC=Cc1ccc2n(c1=O)C[C@H]1[C@H](CO)[C@@H](C(=O)N(C)C)[C@@H]2N1C (mixture of isomers)	.	.	.	-0.7	.
N#Cc1cccc(-c2ccc([C@H]3[C@@H](CO)N4CCCCN(C(=O)Cc5ccccc5)C[C@H]34)cc2)c1	.	.	.	2.9	.
COc1cc2ccc(=O)oc2c2ccoc12	58.5*	-0.5	-0.7	-0.1	7.3%
COC(=O)[C@@H]1[C@@H](CO)[C@@H]2Cn3c(ccc(C4=CCCCC4)c3=O)[C@H]1N2Cc1cccnc1	.	.	.	-10.5	.
COC(=O)[C@H]1[C@H](CO)[C@H]2Cn3c(ccc(C4=CCCCC4)c3=O)[C@@H]1N2CCc1ccccc1	.	.	.	-5.6	.
CC1=NCCc2c1[nH]c1ccccc21	.	1.7	1.3	9.2	.
COC(=O)C1=C(c2ccc(Cl)c(C(F)(F)F)c2)C[C@@H]2CC[C@H]1N2C(=O)NCCOc1ccc(OC)cc1	57.0*	0.7	-0.2	27.1	10.3%
COC(=O)[C@H]1[C@H](CO)[C@H]2Cn3c(ccc(-c4cccc(F)c4)c3=O)[C@@H]1N2Cc1cccnc1	.	.	.	0.6	.
COc1ccc2c3c([nH]c2c1)C(C)NCC3 (stereo unspecified)	74.2*	-3.1	4.9	26.6	9.0%
COC(=O)[C@@H]1[C@@H](CO)[C@@H]2Cn3c(ccc(-c4cccnc4)c3=O)[C@H]1N2CCc1ccccc1	.	.	.	-41.8	.
CN(C)C1C(=O)C(C(N)=O)=C(O)C2(O)C(=O)C3=C(O)c4c(O)cccc4C(C)(O)C3CC12 (stereo unspecified)	1.5	-1.4	0.8	4.5	.
CN(C)CC#Cc1ccc([C@@H]2[C@H](CO)N3CCCCN(C(=O)Cc4ccccn4)C[C@@H]23)cc1	.	.	.	5.6	.
N/C(=N\N=C/c1ccc(-c2ccc(O)c(C(=O)O)c2)o1)N[N+](=O)[O-]	83.0*	.	-0.6	17.9	5.0%
SMILES	DYRK1A inh	CAL PDZ FP-1	CAL PDZ FP-2	ARNT-TACC3 inh	ADP-Glo artifact	others
COc1cc2c(cc1O)C[C@H]1c3c(cc(O)c(OC)c3-2)CCN1C	70.7*	-5.5	0.6	5.9	9.5%
COc1ccc2c(c1)/C(=C/c1cnc[nH]1)C(=O)N2	82.7*	4.8	0.0	26.8	14.6%
CN1CCc2cc(O)cc3c2[C@H]1Cc1ccc(O)c(O)c1-3	14.1	-4.0	1.7	2.7	.
Cc1cccc(NC(=O)C(C)N2CC=C(c3ccccc3)CC2)c1 (stereo unspecified)	-3.3	-4.1	-2.5	62.2*	.	AlphaScreen ctr=-27.0%
COc1ccc2[nH]c3c(c2c1)CCNC3C (stereo unspecified)	-1.9	-0.5	0.6	8.2	.
CCc1nccc2c1[nH]c1ccccc12	58.8*	1.0	-1.2	-7.7	6.4%
COc1cc2c(c(OC)c1OC)-c1ccc(O)c(=O)cc1[C@@H](NC(C)=O)CC2	-1.5	0.8	-0.2	68.9*	.	AlphaScreen ctr=-22.3%
O=C(Cc1ccccn1)N1CCCCN2[C@H](CO)[C@H](c3ccc(Br)cc3)[C@@H]2C1	.	.	.	-1.8	.
N#C/C(=C\c1ccc(O)cc1)C(=O)O	76.3*	21.2	-0.3	-2.2	11.8%
O=c1[nH]c(O)c(Cc2ccc3c(c2)OCO3)c(=O)[nH]1	1.0	-1.1	-3.1	23.2*	.	AlphaScreen ctr=7.2%
CC=Cc1ccc2n(c1=O)C[C@@H]1[C@@H](CO)[C@H](C(=O)OC)[C@H]2N1CC1CC1 (mixture of isomers)	.	.	.	-2.8	.
COc1cc2occc2c2oc(=O)ccc12	20.1	4.2	-0.3	3.5	.
CCCN1[C@@H]2Cn3c(ccc(-c4ccc(F)cc4)c3=O)[C@H]1[C@@H](C(=O)OC)[C@@H]2CO	.	.	.	-8.3	.
Cc1cccc(-n2c(O)c(/C=C3/C(c4ccccc4)=Nc4ccccc43)c(=O)[nH]c2=O)c1	60.0*	-4.2	-1.0	-2.5	10.0%
O=C(O)[C@@H]1[C@@H](CO)[C@@H]2Cn3c(ccc(-c4ccncc4)c3=O)[C@H]1N2C(=O)C1CCCCC1	.	.	.	-1.9	.
CCCN1[C@@H]2Cn3c(cccc3=O)[C@H]1[C@@H](C(=O)N(C)C)[C@@H]2CO	.	.	.	5.9	.
c1ccc2c(c1)[nH]c1cnccc12	69.0*	-3.3	-0.6	13.1	8.2%
CN1CCc2cc3c(c4c2C1Cc1ccccc1-4)OCO3 (stereo unspecified)	67.5*	0.7	-0.9	5.6	9.3%

High-throughput results deposited in PubChem BioAssay by Broad Institute.
